Active and inactive are the calls of the source. The calls are words filed in the database; no cut-off is given here.
What was measured:
Rattus norvegicus [1] = assay: Neurotoxicity in Sprague-Dawley rat assessed as minimal motor impairment at 30 mg/kg, po after 1 hr by rotorod test; conditions: in vivo
Mus musculus [2] = assay: Neurotoxicity in CF1 mouse assessed as minimal motor impairment at 100 mg/kg, ip after 0.5 hrs by rotorod test; type: toxicity, organism-based; design: dose 100 mg/kg, route intraperitoneal; conditions: in vivo
How it was run: (§1)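 Rotarod neurotoxicity screen in mice dosed i.p. at 30, 100 or 300 mg/kg, read 0.5 or 4 h after dosing. The animal must stay on a rod rotating at 6 rpm without falling, measured 3 times within 1 min. A fall counts as minimal motor impairment. Result is recorded as impaired animals over animals used.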

Rattus norvegicus [3] = assay: Neurotoxicity in Sprague-Dawley rat assessed as minimal motor impairment at 30 mg/kg, po after 0.25 hrs by rotorod test; conditions: in vivo
Mus musculus [4] = assay: Neurotoxicity in CF1 mouse assessed as minimal motor impairment at 30 mg/kg, ip after 4 hrs by rotorod test; type: toxicity, organism-based; design: dose 30 mg/kg, route intraperitoneal; conditions: in vivo
How it was run: as §1

Rattus norvegicus [5] = assay: Neurotoxicity in Sprague-Dawley rat assessed as minimal motor impairment at 30 mg/kg, po after 2 hrs by rotorod test; conditions: in vivo
Rattus norvegicus [6] = assay: Neurotoxicity in Sprague-Dawley rat assessed as minimal motor impairment at 30 mg/kg, po after 4 hrs by rotorod test; conditions: in vivo
Rattus norvegicus [7] = assay: Anticonvulsant activity in po dosed Sprague-Dawley rat assessed as protection against maximal electroshock-induced seizures after 4 hrs; type: functional
How it was run: (§2)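 Quantitative oral assay in rats, run at a time to peak effect of 4 h. ED50 is the dose protecting 50% of animals against MES or ScMet seizures, with 95% confidence interval. TD50 is the dose giving neurotoxicity in 50% of animals. PI = TD50/ED50.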

Mus musculus [8] = assay: Neurotoxicity in CF1 mouse assessed as minimal motor impairment at 300 mg/kg, ip after 0.5 hrs by rotorod test; type: toxicity, organism-based; design: dose 300 mg/kg, route intraperitoneal; conditions: in vivo
How it was run: as §1

[9] = Neurotoxicity in po dosed Sprague-Dawley rat assessed as minimal motor impairment by rotorod test; type: toxicity, organism-based; conditions: in vivo
Rattus norvegicus [10] = assay: Anticonvulsant activity in po dosed Sprague-Dawley rat assessed as protection against subcutaneous metrazole-induced seizures after 4 hrs; type: functional
How it was run: as §2

Mus musculus [11] = assay: Neurotoxicity in CF1 mouse assessed as minimal motor impairment at 30 mg/kg, ip after 0.5 hrs by rotorod test; type: toxicity, organism-based; design: dose 30 mg/kg, route intraperitoneal; conditions: in vivo
How it was run: as §1

Rattus norvegicus [12] = assay: Protective index, ratio of TD50 for po dosed Sprague-Dawley rat assessed as minimal motor impairment by rotorod test to ED50 for po dosed Sprague-Dawley rat assessed as protection against maximal electroshock-induced seizures; type: functional
How it was run: as §2

Rattus norvegicus [13] = assay: Neurotoxicity in Sprague-Dawley rat assessed as minimal motor impairment at 30 mg/kg, po after 0.5 hrs by rotorod test; conditions: in vivo
Mus musculus [14] = assay: Neurotoxicity in CF1 mouse assessed as minimal motor impairment at 100 mg/kg, ip after 4 hrs by rotorod test; type: toxicity, organism-based; design: dose 100 mg/kg, route intraperitoneal; conditions: in vivo
How it was run: as §1

Mus musculus [15] = assay: Neurotoxicity in CF1 mouse assessed as minimal motor impairment at 300 mg/kg, ip after 4 hrs by rotorod test; type: toxicity, organism-based; design: dose 300 mg/kg, route intraperitoneal; conditions: in vivo
How it was run: as §1

Mus musculus [16] = assay: Anticonvulsant activity in CF1 mouse assessed as protection against subcutaneous metrazole-induced seizures at 300 mg/kg, ip after 0.5 hrs; type: functional, organism-based; design: dose 300 mg/kg
How it was run: (§3)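 Mice given compound i.p. at 30, 100 or 300 mg/kg and tested 0.5 or 4 h after dosing. Seizures were induced by maximal electroshock (MES) or subcutaneous metrazole (ScMet). Prevention of seizures counts as protection. Result is recorded as number of animals protected over number tested.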

Mus musculus [17] = assay: Anticonvulsant activity in CF1 mouse assessed as protection against maximal electroshock-induced seizures at 100 mg/kg, ip after 4 hrs; type: functional, organism-based; design: dose 100 mg/kg
How it was run: as §3

Rattus norvegicus [18] = assay: Anticonvulsant activity in Sprague-Dawley rat assessed as protection against maximal electroshock-induced seizures at 30 mg/kg, po after 0.5 hrs; type: functional, organism-based; design: dose 30 mg/kg
How it was run: (§4)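 Rats dosed orally at 30 mg/kg and tested in MES at several time points after dosing. Protection means seizures were prevented. Result is recorded as number of animals protected over number tested.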

Rattus norvegicus [19] = organism: Rattus norvegicus; assay: Displacement of [3H]CGP-12177 from beta1-adrenergic receptor in rat cerebral cortex at 50 uM after 60 mins by scintillation counting; type: tissue-based
Rattus norvegicus [20] = assay: Anticonvulsant activity in Sprague-Dawley rat assessed as protection against maximal electroshock-induced seizures at 30 mg/kg, po after 1 hr; type: functional, organism-based; design: dose 30 mg/kg
How it was run: as §4

Mus musculus [21] = assay: Anticonvulsant activity in CF1 mouse assessed as protection against subcutaneous metrazole-induced seizures at 100 mg/kg, ip after 4 hrs; type: functional, organism-based; design: dose 100 mg/kg
How it was run: as §3

Mus musculus [22] = assay: Anticonvulsant activity in CF1 mouse assessed as protection against subcutaneous metrazole-induced seizures at 30 mg/kg, ip after 0.5 hrs; type: functional, organism-based; design: dose 30 mg/kg
How it was run: as §3

Rattus norvegicus [23] = assay: Anticonvulsant activity in Sprague-Dawley rat assessed as protection against maximal electroshock-induced seizures at 30 mg/kg, po after 2 hrs; type: functional, organism-based; design: dose 30 mg/kg
How it was run: as §4

Mus musculus [24] = assay: Anticonvulsant activity in CF1 mouse assessed as protection against subcutaneous metrazole-induced seizures at 30 mg/kg, ip after 4 hrs; type: functional, organism-based; design: dose 30 mg/kg
How it was run: as §3

Rattus norvegicus [25] = assay: Anticonvulsant activity in Sprague-Dawley rat assessed as protection against maximal electroshock-induced seizures at 30 mg/kg, po after 0.25 hrs; type: functional, organism-based; design: dose 30 mg/kg
How it was run: as §4

Mus musculus [26] = assay: Anticonvulsant activity in CF1 mouse assessed as protection against maximal electroshock-induced seizures at 30 mg/kg, ip after 0.5 hrs; type: functional, organism-based; design: dose 30 mg/kg
How it was run: as §3

Mus musculus [27] = assay: Anticonvulsant activity in CF1 mouse assessed as protection against maximal electroshock-induced seizures at 300 mg/kg, ip after 4 hrs; type: functional, organism-based; design: dose 300 mg/kg
How it was run: as §3

Mus musculus [28] = assay: Anticonvulsant activity in CF1 mouse assessed as protection against subcutaneous metrazole-induced seizures at 300 mg/kg, ip after 4 hrs; type: functional, organism-based; design: dose 300 mg/kg
How it was run: as §3

Mus musculus [29] = assay: Anticonvulsant activity in CF1 mouse assessed as protection against maximal electroshock-induced seizures at 30 mg/kg, ip after 4 hrs; type: functional, organism-based; design: dose 30 mg/kg
How it was run: as §3

Mus musculus [30] = assay: Anticonvulsant activity in CF1 mouse assessed as protection against subcutaneous metrazole-induced seizures at 100 mg/kg, ip after 0.5 hrs; type: functional, organism-based; design: dose 100 mg/kg
How it was run: as §3

For `COc1ccc2c(=O)c3cc(CN4CCN(Cc5ccccc5)CC4)ccc3oc2c1`, which Activity (Rattus norvegicus [1]) is on record?
Its Activity is “Non-toxic”.

And the Activity (Mus musculus [2])?
Its Activity is “Non-toxic”.

What about the Activity (Rattus norvegicus [3]) of the same compound?
Its Activity is “Non-toxic”.

And the Activity (Mus musculus [4])?
Its Activity is “Non-toxic”.

What about the Activity (Rattus norvegicus [5]) of the same compound?
Its Activity is “Non-toxic”.

And the Activity (Rattus norvegicus [6])?
The Activity was “Non-toxic”.

And the ED50 (Rattus norvegicus [7])?
The ED50 was 105 mg/kg.

And the Activity (Mus musculus [8])?
The Activity was “Non-toxic”.

And the TD50 [9]?
The TD50 was over 300 mg/kg.

And the ED50 (Rattus norvegicus [10])?
Its ED50 is over 250 mg/kg.

What about the Activity (Mus musculus [11]) of the same compound?
The Activity was “Non-toxic”.

What about the “Ratio TD50/ED50” value (Rattus norvegicus [12]) of the same compound?
Its value is over 2.86.

What about the Activity (Rattus norvegicus [13]) of the same compound?
Its Activity is “Non-toxic”.

And the Activity (Mus musculus [14])?
The Activity was “Non-toxic”.

What about the Activity (Mus musculus [15]) of the same compound?
Its Activity is “Non-toxic”.

For `COc1ccc2c(=O)c3cc(CN4CCN(C)CC4)ccc3oc2c1`, which Activity (Mus musculus [16]) is on record?
The Activity was “inactive”.

What about the Activity (Mus musculus [17]) of the same compound?
The Activity was “inactive”.

What about the Activity (Rattus norvegicus [18]) of the same compound?
The Activity was “inactive”.

And the inhibition (Rattus norvegicus [19])?
Its inhibition is “inactive”.

And the Activity (Rattus norvegicus [20])?
The Activity was “inactive”.

And the Activity (Mus musculus [21])?
The Activity was “inactive”.

And the Activity (Mus musculus [22])?
The Activity was “inactive”.

And the Activity (Rattus norvegicus [23])?
Its Activity is “inactive”.

What about the Activity (Mus musculus [24]) of the same compound?
Its Activity is “inactive”.

What about the Activity (Rattus norvegicus [25]) of the same compound?
The Activity was “inactive”.

And the Activity (Mus musculus [26])?
The Activity was “inactive”.

And the Activity (Mus musculus [27])?
Its Activity is “Active”.

And the Activity (Mus musculus [28])?
The Activity was “inactive”.

What about the Activity (Mus musculus [29]) of the same compound?
Its Activity is “inactive”.

And the Activity (Mus musculus [30])?
Its Activity is “inactive”.

From ChEMBL document CHEMBL2401625, “Synthesis and evaluation of pharmacological properties of some new xanthone derivatives with piperazine moiety” (Bioorg Med Chem Lett, 2013)
